This passage reports Activity and viability results from ChEMBL document CHEMBL4251573, “Synthesis and biological evaluation of N-substituted 3-oxo-1,2,3,4-tetrahydro-quinoxaline-6-carboxylic acid derivatives as tubulin polymerization inhibitors” (Eur J Med Chem, 2018).

The subject of assay [1] is HeLa. The assay is described as follows: Cell cycle arrest in human HeLa cells assessed as accumulation at G0/G1 phase at 0.10 uM after 24 hrs by propidium iodide staining-based flow cytometric method (reference value: 62.2%). It counts as functional. (In general: Flow cytometry measures light scatter and fluorescence of single cells or particles in a stream.)
The test system of assay [2] is HeLa. The assay is described as follows: Cell cycle arrest in human HeLa cells assessed as accumulation at G0/G1 phase at 0.15 uM after 24 hrs by propidium iodide staining-based flow cytometric method (reference value: 62.2%). It is filed as functional.
The test system of assay [3] is HeLa. The assay is described as follows: Cell cycle arrest in human HeLa cells assessed as accumulation at G2/M phase at 0.20 uM after 24 hrs by propidium iodide staining-based flow cytometric method (reference value: 19.9%). It counts as functional.
Assay [4] relates to HeLa. The assay is described as follows: Cell cycle arrest in human HeLa cells assessed as accumulation at sub G1 phase at 0.25 uM after 24 hrs by propidium iodide staining-based flow cytometric method (reference value: 7.6%). It counts as functional.
In assay [5] the test system is HeLa. Put plainly: Cell cycle arrest in human HeLa cells assessed as accumulation at G2/M phase at 0.25 uM after 24 hrs by propidium iodide staining-based flow cytometric method (reference value: 19.9%). It is filed as functional.
The subject of assay [6] is HeLa. The assay is described as follows: Induction of apoptosis in human HeLa cells assessed as necrotic cells at 0.10 uM after 24 hrs by annexin V-FITC/propidium iodide staining-based flow cytometric method (reference value: 0.15%). It counts as functional.
In assay [7] the test system is HeLa. The assay is described as follows: Induction of apoptosis in human HeLa cells assessed as necrotic cells at 0.15 uM after 24 hrs by annexin V-FITC/propidium iodide staining-based flow cytometric method (reference value: 0.15%). It is filed as functional.
Assay [8] deals with HeLa. Put plainly: Induction of apoptosis in human HeLa cells assessed as viable cells at 0.15 uM after 24 hrs by annexin V-FITC/propidium iodide staining-based flow cytometric method (reference value: 97.39%). It is filed as functional. Conditions: read-out: Activity.
Assay [9] relates to HeLa. Put plainly: Induction of apoptosis in human HeLa cells assessed as late apoptotic cells at 0.20 uM after 24 hrs by annexin V-FITC/propidium iodide staining-based flow cytometric method (reference value: 0.15%). It is filed as functional.
The test system of assay [10] is HeLa. The assay is described as follows: Induction of apoptosis in human HeLa cells assessed as necrotic cells at 0.20 uM after 24 hrs by annexin V-FITC/propidium iodide staining-based flow cytometric method (reference value: 0.15%). It is filed as functional.
Assay [11] has as its system HeLa. Put plainly: Induction of apoptosis in human HeLa cells after 24 hrs by annexin V-FITC/propidium iodide staining-based flow cytometric method. It counts as functional, cell-based.
For the next assay, the species on record is Sus scrofa. Put plainly: Competitive binding affinity to porcine brain tubulin preincubated for 1 hr followed by colchicine addition measured after 1 hr by fluorescence assay. Summed up: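 Tubulin (4 μM) in 80 mM PIPES pH 6.9, 2 mM MgCl2 and 0.5 mM EGTA was preincubated 1 h at 37 °C with 0.1, 1, 5 or 10 μM test agent, with DMSO as control. Colchicine (10 μM) was then added for another 1 h at 37 °C. Tubulin-colchicine fluorescence was read at ex 340/em 435 nm and normalized to DMSO; at least three replicates, mean ± SD.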

Take `COC(=O)c1ccc2c(c1)NC(=O)CN2C(=O)c1cc(OC)c(OC)c(OC)c1`: the Activity is reported as 55.2% in the assay with HeLa [1]; 30.6% with HeLa [2]; 40.4% in the assay on HeLa [3]; 33.1% in the assay on HeLa [4]; 44.6% in the assay with HeLa [5]; 3.9% with HeLa [6]. For the same compound, the Activity was 3.81% with HeLa [7]; 14.4% in the assay on HeLa [9]; 6.36% in the assay on HeLa [10]; “Dose-dependent effect” in the assay on HeLa [11]; “Dose-dependent effect” in the assay filed under Sus scrofa. The viability at 0.15 µM in the assay on HeLa [8] stood at 69.7%.
